How the values were obtained:
[1] = Antiproliferative activity against human 142BR cells after 48 hrs by sulforhodamine B assay; type: functional, cell-based
Summary of the method: (§1)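 Cells grown in RPMI 1640 (ACHN, C32, COR-L23) or DMEM (142BR, A375, A549, Caco-2, Huh-7D12), seeded and allowed to attach for 24 h. Then exposed 48 h to six serial dilutions (DMSO ≤0.5% final, matched in solvent controls), in six replicates. Fixed with ice-cold 40% TCA for 1 h at 4 °C and SRB-stained, read at 564 nm. Survival taken as % of untreated control; IC50 from dose–response curve; mean ± SD.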

[2] = Antiproliferative activity against human Huh-7D12 cells after 48 hrs by sulforhodamine B assay; type: functional, cell-based; settings: Huh-7D12, 48 h; summary of the method: as §1
[3] = system: Caco-2; test: Antiproliferative activity against human Caco-2 cells after 48 hrs by sulforhodamine B assay; type: functional, cell-based; settings: Caco-2, 48 h; summary of the method: as §1
[4] = system: COR-L23; test: Antiproliferative activity against human COR-L23 cells after 48 hrs by sulforhodamine B assay; type: functional, cell-based; settings: COR-L23, 48 h; summary of the method: as §1
[5] = system: ACHN; test: Antiproliferative activity against human ACHN cells after 48 hrs by sulforhodamine B assay; type: functional, cell-based; summary of the method: as §1
[6] = system: C32; test: Antiproliferative activity against human C32 cells after 48 hrs by sulforhodamine B assay; type: functional, cell-based; settings: C32, 48 h; summary of the method: as §1
[7] = system: A549; test: Antiproliferative activity against human A549 cells after 48 hrs by sulforhodamine B assay; type: functional, cell-based; settings: A549, 48 h; summary of the method: as §1
[8] = system: A-375; test: Antiproliferative activity against human A375 cells after 48 hrs by sulforhodamine B assay; type: functional, cell-based; settings: A-375, 48 h; summary of the method: as §1
[9] = Partition coefficient, log P of the compound; type: physicochemical; settings: octanol/water

Row | IC50 [3] | IC50 [5] | IC50 [7] | IC50 [8] | logP [9] | Structure (SMILES) | IC50 [1] | IC50 [2] | IC50 [4] | IC50 [6]
1 | > 100 µM | 10.8 µM | 7.4 µM | 7.7 µM | 2.4 | COc1ccc(-c2cc(=O)c3c(O)c(OC)c(OCCCN(C)C)cc3o2)cc1 | > 100 µM | > 100 µM | 7.2 µM | 8.9 µM
2 | > 100 µM | 10.5 µM | 13.2 µM | > 100 µM | 2.3 | COc1ccc(-c2cc(=O)c3c(O)c(OC)c(OCCN(C)C)cc3o2)cc1 | > 100 µM | > 100 µM | 9.2 µM | > 100 µM
3 | > 100 µM | 12.7 µM | > 100 µM | 38.6 µM | 2.6 | COc1ccc(-c2cc(=O)c3c(O)c(OC)c(OCCN4CCCC4)cc3o2)cc1 | > 100 µM | > 100 µM | > 100 µM | 54.7 µM
4 | 78.6 µM | 92.6 µM | 44.9 µM | 52.3 µM | 3 | COc1ccc(-c2cc(=O)c3c(O)c(OC)c(OCCN4CCCCC4)cc3o2)cc1 | > 100 µM | > 100 µM | 34.1 µM | 63.6 µM
5 | > 100 µM | 55.7 µM | 85.1 µM | 58.8 µM | 1.9 | COc1ccc(-c2cc(=O)c3c(O)c(OC)c(OCCN4CCOCC4)cc3o2)cc1 | > 100 µM | > 100 µM | 39.5 µM | 47.6 µM
6 | > 100 µM | 54.1 µM | 59.9 µM | > 100 µM | 3 | CCN(CC)CCOc1cc2oc(-c3ccc(OC)cc3)cc(=O)c2c(O)c1OC | > 100 µM | > 100 µM | 41.9 µM | > 100 µM
7 | 5.3 µM | 15.2 µM | 5.6 µM | 8.2 µM | 2 | COc1ccc(-c2cc(=O)c3c(O)c(OC)c(O)cc3o2)cc1 [PECTOLINARIGENIN] | > 100 µM | > 100 µM | 4.1 µM | 7 µM
8 | 6.2 µM | 17.2 µM | 38.8 µM | 32.9 µM | -0.7 | COc1ccc(-c2cc(=O)c3c(O)c(OC)c(O[C@@H]4O[C@H](CO[C@@H]5O[C@@H](C)[C@H](O)[C@@H](O)[C@H]5O)[C@@H](O)[C@H](O)[C@H]4O)cc3o2)cc1 [PECTOLINARIN] | > 100 µM | 50.8 µM | 5 µM | 7.2 µM
